From ChEMBL document CHEMBL1129450, “Synthesis, molecular modeling, and K+ channel-blocking activity of dequalinium analogues having semirigid linkers” (J Med Chem, 1996)

How the values were obtained:
[1] = organism: Rattus norvegicus; experiment: Inhibition of after-hyperpolarization (AHP) in cultured rat sympathetic neurons; format: functional; settings: Sympathetic neuron
How it was run: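 Compounds from 2 mM MeOH stocks, each tested at two to four concentrations on at least three cells. AHP inhibition was obtained by digitally subtracting blocker records from controls, with the peak difference given as % of control AHP at the same time point.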

[2] = organism: Rattus norvegicus; experiment: Equi-effective molar ratio expressed as the ratio of tested compound concentration to that of dequalinium that cause 50% inhibition of the AHP in rat sympathetic neurons; format: functional, Sympathetic neuron

Row | SMILES | IC50 [1] [nM] | Ratio [2]
1 | Nc1cc[n+](Cc2ccc(-c3cccc(-c4ccc(C[n+]5ccc(N)c6ccccc65)cc4)n3)cc2)c2ccccc12 | 360 | 0.59
2 | Nc1cc[n+](Cc2ccc(C[n+]3ccc(N)c4ccccc43)cc2)c2ccccc12 | 2800 | 3.7
3 | Nc1cc[n+](Cc2ccc3ccc4ccc(C[n+]5ccc(N)c6ccccc65)cc4c3c2)c2ccccc12 | 200 | 0.33
4 | Nc1cc[n+](Cc2ccc3cc(C[n+]4ccc(N)c5ccccc54)ccc3c2)c2ccccc12 | 490 | 0.83
5 | Nc1cc[n+](Cc2ccc(-c3ccc(-c4ccc(C[n+]5ccc(N)c6ccccc65)cc4)cc3)cc2)c2ccccc12 | 1900 | 2.3
6 | Nc1cc[n+](Cc2ccc(-c3ccc(C[n+]4ccc(N)c5ccccc54)cc3)cc2)c2ccccc12 | 380 | 0.4
7 | Nc1cc[n+](Cc2ccc(CCCc3ccc(C[n+]4ccc(N)c5ccccc54)cc3)cc2)c2ccccc12 | 200 | 0.31
8 | Nc1cc[n+](Cc2ccc(C#Cc3ccc(C[n+]4ccc(N)c5ccccc54)cc3)cc2)c2ccccc12 | 1000 | 1.41
9 | Nc1cc[n+](Cc2ccc3c(c2)Cc2cc(C[n+]4ccc(N)c5ccccc54)ccc2-3)c2ccccc12 | 310 | 0.33
10 | Nc1cc[n+](Cc2ccc(CCc3ccc(C[n+]4ccc(N)c5ccccc54)cc3)cc2)c2ccccc12 | 410 | 0.71
11 | Nc1cc[n+](Cc2ccc(CCCCc3ccc(C[n+]4ccc(N)c5ccccc54)cc3)cc2)c2ccccc12 | 370 | 0.44
12 | Nc1cc[n+](Cc2ccc(/C=C/c3ccc(C[n+]4ccc(N)c5ccccc54)cc3)cc2)c2ccccc12 | 940 | 1.46
13 | Nc1cc[n+](Cc2ccc(Cc3ccc(C[n+]4ccc(N)c5ccccc54)cc3)cc2)c2ccccc12 | 450 | 0.39
14 | Nc1cc[n+](Cc2cccc(-c3cccc(C[n+]4ccc(N)c5ccccc54)c3)c2)c2ccccc12 | 290 | 0.55
15 | Nc1cc[n+](Cc2ccc(/C=C\c3ccc(C[n+]4ccc(N)c5ccccc54)cc3)cc2)c2ccccc12 | 190 | 0.24
16 | Cc1cc(N)c2ccccc2[n+]1CCCCCCCCCC[n+]1c(C)cc(N)c2ccccc21.[Cl-].[Cl-] [DEQUALINIUM CHLORIDE] | 650 | 1
